Bioassay records deposited in PubChem by several laboratories.
Most compounds without a hit are left out; they make up all but 1.9% or so of the library.
Runt-CBFb FRET: inhibitors of human RUNX1 Runt domain binding to CBFb | Q01196+Q13951 | Cerulean-Runt/Venus-CBFb FRET ratio 530/480, 1 h | inhibition, % at 20 µM | hit rate 0.46% among 220,000;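 active = inhibition over about 50% at 20 µM in the single-dose screen, limit read from the data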;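 note: 0% = DMSO wells and 100% = excess unlabeled CBFb competitor control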
Target sequence (Q01196 whole entry, looked up, the tested form may be a part): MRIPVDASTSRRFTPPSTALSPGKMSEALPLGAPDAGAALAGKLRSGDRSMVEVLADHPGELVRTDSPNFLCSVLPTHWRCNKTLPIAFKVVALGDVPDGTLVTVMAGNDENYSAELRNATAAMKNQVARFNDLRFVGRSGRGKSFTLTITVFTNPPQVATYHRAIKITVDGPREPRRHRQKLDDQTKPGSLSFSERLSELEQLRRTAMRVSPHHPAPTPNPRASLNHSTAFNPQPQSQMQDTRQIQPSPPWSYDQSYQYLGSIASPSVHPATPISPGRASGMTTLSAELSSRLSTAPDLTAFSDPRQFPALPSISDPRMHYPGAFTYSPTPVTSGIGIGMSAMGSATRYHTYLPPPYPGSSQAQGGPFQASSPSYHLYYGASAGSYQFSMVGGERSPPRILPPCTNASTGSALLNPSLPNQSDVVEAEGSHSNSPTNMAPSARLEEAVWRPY
Target sequence (Q13951 whole entry, looked up, the tested form may be a part): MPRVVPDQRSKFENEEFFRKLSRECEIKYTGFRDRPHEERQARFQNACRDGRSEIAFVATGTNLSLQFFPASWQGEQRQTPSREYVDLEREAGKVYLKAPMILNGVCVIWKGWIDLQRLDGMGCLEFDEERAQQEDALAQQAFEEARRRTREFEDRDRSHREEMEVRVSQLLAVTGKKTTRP
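Measured by: fluorescence energy transfer, 422 nm excitation, 530/480 nm emission; test system: Cerulean-tagged RUNX1 Runt domain (FRET donor) fusion protein; buffer or medium: Tris pH 7.5 buffer with BSA; compound: one dose, 20 µM compound, 1% DMSO; times: two 1 h room-temperature incubations shielded from light; benchmarks: unlabeled CBFb 5 µM, positive control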
Hck Nef HTS: human Hck-Nef kinase inhibition | inhibition, % at 20 µM | AID 463187 | Recombinant Hck-YEEI plus Nef, Z-Lyte FRET kinase assay | hit rate 0.68% among 220,000;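 active = Hck-Nef kinase inhibition above about 50%, limit read from the data; inactive = inhibition below that limit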;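 note: 0% = DMSO with Hck plus Nef and 100% = Hck alone without Nef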
RanGTP-Imp inh: disruptors of Ran-importin-beta complex formation – biochemical, FRET, CFP-Ran, YFP-importin-beta, homogeneous, primary screen; cell-free CFP-Ran/YFP-importin-beta FRET ratio; inhibition, % (concentration not given with the values); hit rate 1.1% among 300,000; AID 2216;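 active = more than half of the replicate wells show a fall in the fluorescence ratio signal beyond about 16%, limit read from the data, passing the limit was not always enough; inconclusive = exactly half of the replicate wells pass the set limit; inactive = fewer than half of replicates pass the limit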;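 note: 0% = DMSO wells and 100% = Ran loaded with GDP instead of GTP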
Runt-SMMHC FRET: blocks binding of human RUNX1 Runt domain to CBFb-SMMHC; Q01196+Q13951; Cerulean-Runt/Venus-CBFb-SMMHC FRET ratio 530/480, 1 h; inhibition, % at 20 µM; hit rate 0.74% among 220,000; AID 1434;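 active = mean inhibition across duplicate retests at 20 µM reaching about 50%, limit read from the data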;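 note: 0% = DMSO wells and 100% = wells with excess untagged CBFb-SMMHC; inhibitors lower the FRET ratio by blocking Runt binding to CBFb-SMMHC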
* marks the source's active call; other numbers are inactive results; ? = inconclusive; · = no result given.

SMILES	Runt-CBFb FRET	Hck Nef HTS	RanGTP-Imp inh	Runt-SMMHC FRET
CCCOC(=O)c1ccc(NC(=O)c2c(Cl)ccc(Cl)c2OC)cc1	2	1	31*	6
Cc1ccccc1OCC(=O)O/N=C(\N)c1ccncc1	·	·	3	·
O=C1/C(=C\c2ccc(O)c(O)c2)N=C2CCCCCN12	-7	6	0	-43
CC(C)C[C@H](NC(=O)N1CCn2c1nc1ccccc12)C(=O)NCC1CCCO1 (stereo partly specified)	·	·	21*	·
COC(=O)C1=C(C)OC(N)=C(C#N)C1c1ccsc1 (stereo unspecified)	-6	-4	3	-6
O=C(NCCc1ccccc1)C(=O)c1c[nH]c2ccccc12	·	·	-1	·
O=C(N/N=C/c1cn(Cc2ccccc2)c2ccccc12)c1cccnc1	-7	2	0	-4
O=C(O)CCCC(=O)N1N=C(c2ccccc2)CC1c1ccc2c(c1)OCO2 (stereo unspecified)	·	·	1	·
CCN1C(=NCCc2cccs2)N[C@@H](c2cccs2)C(C(=O)OC)=C1C	·	·	31*	·
CC(C)C(NC(=O)c1ccccc1)C(=O)N/N=C\c1ccco1 (stereo unspecified)	-2	3	0	3
O=C1NC(c2ccc(F)cc2)Oc2ccccc21 (stereo unspecified)	·	·	-4	·
O=C(NC1CC1)c1cc2c(s1)-c1ccccc1OC2	3	5	-4	1
O=c1c(O)c(-c2cccs2)oc2ccc(Cl)cc12	7	1	18*	58*
O=C(NCc1ccco1)c1cnn2c1NC(c1ccc(Br)cc1)CC2C(F)(F)F (stereo unspecified)	0	1	25*	7
CCOC(=O)c1c(NC(=O)CSc2nnc(-c3c[nH]c4ccccc34)n2C)sc2c1CCCC2	1	-3	26*	2
COc1ccc(CNC(=O)CN2C(=O)COc3ccc(S(=O)(=O)N4CCCC4)cc32)cc1	·	·	2	·
CC1(C)CC(=O)C2=C(C1)N(CCN1CCOCC1)C1=C(C(=O)CC(C)(C)C1)C2c1cccc(Cl)c1	·	44	111*	-21
CC(C)Cn1nc(NC(=O)c2cccs2)c2cc3ccccc3nc21	34	-74	64*	57*
CSc1ncccc1C(=O)OCC(=O)c1cccc(Br)c1	1	19	0	-5
Clc1c(-c2ccccc2)nc2ccccn12	·	·	-1	·
COCCNC(=O)/C(C#N)=C/c1c(N2CCN(c3ccccc3)CC2)nc2c(C)cccn2c1=O	·	·	29*	·
Cc1ccc(C(=O)O)cc1-c1ccc(/C=C2/NC(=O)N(c3ccccc3)C2=O)o1	12	13	20*	39
CCc1nnc(NC(=O)C(C)Sc2ccccc2)s1 (stereo unspecified)	0	1	25*	0
COc1ccc(CC(=O)Nc2nncs2)cc1OC	89*	3	3	83
CC(=Nc1ccc(Br)cc1)c1sc2ccccc2c1O	9	8	49*	81
SMILES	Runt-CBFb FRET	Hck Nef HTS	RanGTP-Imp inh	Runt-SMMHC FRET
C/C(=N/NC(=O)c1cccs1)c1c(C)[nH]n(-c2nc3ccccc3s2)c1=O	45	18	-7	98*
NC(=O)c1nsc(C(=O)N(CCc2ccccc2)C(C(=O)NC2CCCC2)c2ccco2)c1N (stereo unspecified)	4	0	89*	6
CCN(CC)c1ccc2cc(C(=O)NCc3ccc(F)cc3)c(=N)oc2c1	·	·	99*	·
Cc1ccc(C(=O)COC(=O)c2cc(=O)[nH]c3ccccc23)cc1C	0	41	37*	-3
CCOC(=O)CN=C/C(C(C)=O)=C(/C)O	1	4	63*	0
Cc1ccc(N(C)S(=O)(=O)c2ccc3c(c2)CC(C)N3C(=O)C2CC2)cc1 (stereo unspecified)	·	·	51*	·
COCCn1c(SCC(=O)NCC2CCCO2)nc2c(c1=O)SCC2 (stereo unspecified)	·	·	5	·
Cc1ccc(Cn2c(=N)c(C(=O)NCc3ccco3)cc3c(=O)n4ccccc4nc32)cc1	29	17	114*	·
O=C(Nc1ccccc1C(=O)O)c1ccc2c(c1)C(=O)N(c1cccc([N+](=O)[O-])c1)C2=O	·	·	1	·
CCc1c(C)c(C#N)c2nc3ccccc3n2c1NCc1ccccn1	32	21	12	65*
COc1ccc(S(=O)(=O)NCCc2cn3nc(C)c(C)nc3n2)cc1C	·	·	11	·
CCC(C)(C)NC(=O)CN(C(=O)CNS(=O)(=O)c1ccc(C)cc1)c1ccc2c(c1)OCCO2	-4	7	4	-4
